pIC50: −log10 of the molar value. Activity calls are given as the source filed them. The rule behind the calls is not given here.
Columns and labels:
[1] = target: Poly [ADP-ribose] polymerase 1 (Homo sapiens, UniProt P09874); test: Inhibition of recombinant human PARP1 using histone as substrate after 1 hr in presence of biotinylated NAD+ by ELISA
[2] = target: Phosphatidylinositol 4,5-bisphosphate 3-kinase catalytic subunit alpha isoform (Homo sapiens, UniProt P42336); test: Inhibition of PI3Kalpha (unknown origin) using PIP2 as substrate measured after 1 hr by ADP-glo plus luminescence assay
Chain of Phosphatidylinositol 4,5-bisphosphate 3-kinase catalytic subunit alpha isoform (P42336 whole entry, canonical isoform): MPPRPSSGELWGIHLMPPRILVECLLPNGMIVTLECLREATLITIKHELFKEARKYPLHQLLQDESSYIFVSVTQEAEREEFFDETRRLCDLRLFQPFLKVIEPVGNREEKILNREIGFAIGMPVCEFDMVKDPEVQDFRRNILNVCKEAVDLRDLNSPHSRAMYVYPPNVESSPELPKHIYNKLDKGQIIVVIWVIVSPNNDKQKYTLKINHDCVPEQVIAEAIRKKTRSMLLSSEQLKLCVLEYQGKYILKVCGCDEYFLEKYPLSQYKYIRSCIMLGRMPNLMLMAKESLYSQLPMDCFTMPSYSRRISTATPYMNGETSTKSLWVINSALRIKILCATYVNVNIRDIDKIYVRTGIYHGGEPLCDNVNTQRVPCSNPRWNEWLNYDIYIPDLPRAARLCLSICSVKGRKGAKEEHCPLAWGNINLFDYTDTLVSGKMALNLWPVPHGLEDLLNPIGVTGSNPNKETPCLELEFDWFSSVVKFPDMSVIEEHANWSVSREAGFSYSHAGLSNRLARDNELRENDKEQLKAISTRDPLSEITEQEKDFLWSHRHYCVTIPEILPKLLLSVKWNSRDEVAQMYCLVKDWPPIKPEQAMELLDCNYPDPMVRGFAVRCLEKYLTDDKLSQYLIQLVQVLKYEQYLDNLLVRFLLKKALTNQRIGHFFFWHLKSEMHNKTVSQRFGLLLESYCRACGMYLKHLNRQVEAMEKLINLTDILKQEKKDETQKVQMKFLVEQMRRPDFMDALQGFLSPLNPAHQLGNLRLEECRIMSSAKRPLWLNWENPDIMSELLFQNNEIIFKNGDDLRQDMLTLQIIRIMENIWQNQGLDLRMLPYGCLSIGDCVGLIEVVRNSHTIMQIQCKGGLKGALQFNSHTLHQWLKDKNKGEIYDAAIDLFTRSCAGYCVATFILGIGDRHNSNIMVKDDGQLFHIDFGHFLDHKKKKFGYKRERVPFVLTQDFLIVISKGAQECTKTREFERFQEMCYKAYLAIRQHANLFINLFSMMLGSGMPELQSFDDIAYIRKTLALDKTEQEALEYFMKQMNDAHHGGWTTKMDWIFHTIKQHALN

Homo sapiens = species on record: Homo sapiens; test: Selectivity ratio of IC50 for recombinant human PARP1 to IC50 for PI3Kalpha (unknown origin)
MDA-MB-468 [3] = test: Induction of apoptosis in human MDA-MB-468 cells assessed as viable cells at 2 uM measured after 72 hrs by Annexin V-FITC/propidium iodide staining based flow cytometry (reference value: 95.2%); format: functional
MDA-MB-468 [4] = test: Antiproliferative activity against human MDA-MB-468 cells measured after 7 days by Celltiter-glo assay; format: functional, cell-based; details: MDA-MB-468, 168 h
How it was run: (§1)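 Cells maintained in RPMI1640 with 10% FBS at 37 °C, 5% CO2. Seeded the day before dosing, grown 12 h, then exposed to graded compound concentrations for 7 days. CellTiter-Glo reagent added, 10 min at room temperature, luminescence read. Inhibition % = (1-(RLU compound - RLU blank)/(RLU DMSO - RLU blank))×100. IC50 from nonlinear regression, normalized dose-response fit.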

A2780 = test: Antiproliferative activity against human A2780 cells measured after 7 days by Celltiter-glo assay; format: functional, cell-based; details: A2780, 168 h; how it was run: as §1
Ramos = test: Antiproliferative activity against human Ramos cells measured after 7 days by Celltiter-glo assay; format: functional, cell-based; details: 168 h; how it was run: as §1
MDA-MB-231 = test: Antiproliferative activity against human MDA-MB-231 cells measured after 7 days by Celltiter-glo assay; format: functional, cell-based; details: MDA-MB-231, 168 h; how it was run: as §1
MDA-MB-468 [5] = details: Homo sapiens, 2 uM
DU-145 = test: Antiproliferative activity against human DU145 cells measured after 7 days by Celltiter-glo assay; format: functional, cell-based; details: DU-145, 168 h; how it was run: as §1
CAKI-1 = test: Antiproliferative activity against human CAKI-1 cells measured after 7 days by Celltiter-glo assay; format: functional, cell-based; details: CAKI-1, 168 h; how it was run: as §1
SW-620 = test: Antiproliferative activity against human SW620 cells measured after 7 days by Celltiter-glo assay; format: functional, cell-based; details: SW-620, 168 h; how it was run: as §1
BXPC-3 = test: Antiproliferative activity against human BxPC3 cells measured after 7 days by Celltiter-glo assay; format: functional, cell-based; details: BXPC-3, 168 h; how it was run: as §1
A549 = test: Antiproliferative activity against human A549 cells measured after 7 days by Celltiter-glo assay; format: functional, cell-based; details: A549, 168 h; how it was run: as §1
HCT-116 = test: Antiproliferative activity against human HCT116 cells measured after 7 days by Celltiter-glo assay; format: functional, cell-based; details: HCT-116, 168 h; how it was run: as §1
Jurkat = test: Antiproliferative activity against human Jurkat cells measured after 7 days by Celltiter-glo assay; format: functional, cell-based; details: 168 h; how it was run: as §1
MDA-MB-468 [6] = details: Homo sapiens, 2 uM; remark: listed apart in the source
MDA-MB-468 [7] = details: Homo sapiens, 2 uM; remark: listed apart in the source
MDA-MB-468 [8] = test: Induction of DNA damage in human MDA-MB-468 cells at 2 uM measured after 72 hrs by comet assay; format: functional, cell-based
How it was run: (§2)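 MDA-MB-468 cells treated for 72 h, harvested and run in a neutral comet assay. Ethidium bromide staining after electrophoresis. About 200 cell images per group analysed with CASP. DNA damage scored as tail intensity (percentage DNA in tail) and olive tail moment. Mean ± SD of three independent experiments.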

HCC1937 = test: Antiproliferative activity against human HCC1937 cells measured after 7 days by Celltiter-glo assay; format: functional, cell-based; details: HCC1937, 168 h; how it was run: as §1
MDA-MB-468 [9] = test: Induction of apoptosis in human MDA-MB-468 cells assessed as increase in cleaved PARP level at 1 uM […] by Western blot analysis; format: functional, cell-based
MDA-MB-468 [10] = test: Inhibition of PI3K in human MDA-MB-468 cells assessed as reduction in pS6 phosphorylation at S240 residue at 1 uM measured after 6 to 72 hrs by Western blot analysis; format: cell-based
How it was run: (§3)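 MDA-MB-468 cells seeded overnight, then exposed for 6 h; control medium contained 1‰ DMSO. Lysates run on 8–12% SDS-PAGE and transferred to PVDF. Blots blocked in 5% BSA/TBST and probed for pAKT-Ser473/total AKT or pS6-Ser240/total S6, with β-actin as loading control. HRP secondary with ECL detection; bands quantified by densitometry. Three independent experiments.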

MDA-MB-468 [11] = test: Inhibition of PI3K in human MDA-MB-468 cells assessed as reduction in AKT phosphorylation at S473 residue at 1 uM measured after 6 to 72 hrs by Western blot analysis; format: cell-based; how it was run: as §3
MDA-MB-468 [12] = test: Activation of ERK in human MDA-MB-468 cells assessed as increase in ERK autophosphorylation at T202 residue at 1 uM measured after 6 to 72 hrs by Western blot analysis; format: cell-based
How it was run: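 MDA-MB-468 cells seeded in six-well plates, incubated overnight, then treated for 6 h, with 1‰ (v/v) DMSO medium as control. Lysates cleared at 4 °C, protein quantified by BCA, resolved by 8-12% SDS-PAGE and transferred to PVDF. Membranes blocked in 5% BSA/TBST, probed with primary antibodies (pERK-Thr202, total ERK, cleaved PARP, β-actin) and HRP secondary. ECL detection, band densitometry.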

MDA-MB-468 [13] = test: Induction of DNA damage in human MDA-MB-468 cells at 1 uM measured after 72 hrs by comet assay; format: functional, cell-based; how it was run: as §2
MDA-MB-468 [14] = test: Inhibition of PI3K in human MDA-MB-468 cells assessed as reduction in RAD51 foci formation at 1 uM measured after 72 hrs by DAPI staining based immunofluorescence microscopic analysis; format: cell-based
How it was run: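 RAD51 foci in MDA-MB-468 cells on coverslips after 72 h drug exposure. Cells fixed (3% formaldehyde), permeabilized (0.1% Triton X-100), blocked in 10% FBS/PBS, incubated overnight at 4 °C with rabbit anti-RAD51 polyclonal, then secondary antibody plus DAPI. Foci and percent positive cells (>5 foci per cell) counted from about 200 cells. Mean ± SD of three independent experiments.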

MDA-MB-468 [15] = test: Inhibition of PI3K in human MDA-MB-468 cells assessed as increase in gammaH2AX foci formation at 1 uM measured after 72 hrs by DAPI staining based immunofluorescence microscopic analysis; format: cell-based
How it was run: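 MDA-MB-468 cells on coverslips given drugs for 72 h. Fixed in 3% formaldehyde, permeabilized with 0.1% Triton X-100, blocked in 10% FBS/PBS, then rabbit anti-γH2AX (Ser139) overnight at 4 °C. Secondary antibody and DAPI stain followed. About 200 cells scored for foci; a cell was positive with more than 5 foci. Three independent experiments.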

MDA-MB-468 [16] = test: Induction of apoptosis in human MDA-MB-468 cells assessed as necrotic cells at 1 uM measured after 72 hrs by Annexin V-FITC/propidium iodide staining based flow cytometry (reference value: 0.13%); format: functional
MDA-MB-468 [17] = test: Antitumor activity against human MDA-MB-468 cells xenografted in BALB/c mouse assessed as tumor growth inhibition at 50 mg/kg, ip administered every 2 days for 34 days and measured at 2 days interval during compound dosing relative to control; format: functional; details: MDA-MB-468, ip, read-out: TGI
MDA-MB-468 [18] = test: Induction of apoptosis in human MDA-MB-468 cells assessed as early apoptotic cells at 1 uM measured after 72 hrs by Annexin V-FITC/propidium iodide staining based flow cytometry (reference value: 3.88%); format: functional
MDA-MB-468 [19] = test: Induction of apoptosis in human MDA-MB-468 cells assessed as late apoptotic cells at 1 uM measured after 72 hrs by Annexin V-FITC/propidium iodide staining based flow cytometry (reference value: 0.78%); format: functional
[20] = Toxicity in BALB/c mouse xenografted with human MDA-MB-468 cells assessed as mortality at 50 mg/kg, ip administered every 2 days for 34 days; format: organism-based; details: in vivo
How it was run: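 Nude mice bearing subcutaneous right-flank MDA-MB-468 tumours (2 × 10^6 exponential-phase cells implanted). Randomised at about 100 mm³ tumour volume; 6 mice per group. Dosed ip every 2 days for 34 days. Vehicle controls received PBS with 5% DMSO. Body weight and tumour size recorded every 2 days; tumour volume calculated as ab²/2 from caliper diameters.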

MDA-MB-468 [21] = test: Induction of apoptosis in human MDA-MB-468 cells assessed as viable cells at 1 uM measured after 72 hrs by Annexin V-FITC/propidium iodide staining based flow cytometry (reference value: 95.2%); format: functional; details: MDA-MB-468, 72 h, read-out: Activity
MDA-MB-468 [22] = test: Inhibition of PI3K in human MDA-MB-468 cells assessed as reduction in BRCA2 mRNA level at 1 uM by Trizol reagent-based RT-PCR analysis; format: cell-based
How it was run: (§4)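 Total RNA from treated MDA-MB-468 cells extracted with TRIzol. BRCA1 or BRCA2 mRNA quantified by real-time PCR with GAPDH as internal control. Results given as fold change relative to the internal control. Mean ± SD of three independent experiments.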

MDA-MB-468 [23] = test: Inhibition of PI3K in human MDA-MB-468 cells assessed as reduction in BRCA1 mRNA level at 1 uM by Trizol reagent-based RT-PCR analysis; format: cell-based; how it was run: as §4

Chain of Poly [ADP-ribose] polymerase 1 (P09874 whole entry, canonical isoform): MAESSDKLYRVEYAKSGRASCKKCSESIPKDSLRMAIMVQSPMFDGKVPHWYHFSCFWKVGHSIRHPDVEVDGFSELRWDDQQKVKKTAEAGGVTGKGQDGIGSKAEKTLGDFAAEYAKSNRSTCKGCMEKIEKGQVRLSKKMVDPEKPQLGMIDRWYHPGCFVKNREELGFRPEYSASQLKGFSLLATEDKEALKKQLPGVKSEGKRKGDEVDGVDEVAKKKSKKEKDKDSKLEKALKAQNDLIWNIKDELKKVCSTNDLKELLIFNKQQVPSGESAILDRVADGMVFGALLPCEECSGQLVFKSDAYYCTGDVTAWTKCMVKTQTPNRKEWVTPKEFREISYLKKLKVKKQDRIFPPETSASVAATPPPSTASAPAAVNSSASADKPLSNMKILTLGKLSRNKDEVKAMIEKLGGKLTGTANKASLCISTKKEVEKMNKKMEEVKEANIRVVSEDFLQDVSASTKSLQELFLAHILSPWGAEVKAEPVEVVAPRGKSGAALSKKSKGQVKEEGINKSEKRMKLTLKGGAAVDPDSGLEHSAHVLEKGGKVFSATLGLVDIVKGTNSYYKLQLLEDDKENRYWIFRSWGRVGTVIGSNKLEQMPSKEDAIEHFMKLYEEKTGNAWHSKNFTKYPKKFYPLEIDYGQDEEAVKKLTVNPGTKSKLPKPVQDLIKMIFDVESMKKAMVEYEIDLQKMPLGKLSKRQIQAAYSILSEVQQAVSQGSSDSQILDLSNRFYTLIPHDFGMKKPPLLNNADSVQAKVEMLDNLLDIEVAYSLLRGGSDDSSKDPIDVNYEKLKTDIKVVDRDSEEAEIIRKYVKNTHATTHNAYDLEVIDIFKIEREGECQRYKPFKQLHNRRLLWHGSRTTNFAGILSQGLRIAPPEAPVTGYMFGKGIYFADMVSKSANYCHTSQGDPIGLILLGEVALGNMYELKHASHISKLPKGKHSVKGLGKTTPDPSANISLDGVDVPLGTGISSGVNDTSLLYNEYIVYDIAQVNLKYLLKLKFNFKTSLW

## Nc1ccc(-c2nc(N3CCOCC3)nc(N3CCN(C(=O)c4cc(Cc5n[nH]c(=O)c6ccccc56)ccc4F)CC3)n2)c(F)c1
[1]
  pIC50: 9.14
[2]
  pIC50: 6.15

## O=C(c1cc(Cc2n[nH]c(=O)c3ccccc23)ccc1F)N1CCN(c2nc(-c3ccc4cn[nH]c4c3)nc(N3CCOCC3)n2)CC1
[1]
  pIC50: 9.17
[2]
  pIC50: < 5.00

## Nc1ncc(-c2nc(N3CCOCC3)nc(N3CCN(C(=O)c4cc(Cc5n[nH]c(=O)c6ccccc56)ccc4F)CC3)n2)cn1
[1]
  pIC50: 9.08
[2]
  pIC50: 7.04
Homo sapiens
  Ratio IC50: 120

## Nc1ccc(-c2nc3c(c(N4CCOCC4)n2)CCN(C(=O)c2cc(Cc4n[nH]c(=O)c5ccccc45)ccc2F)C3)cn1
[1]
  pIC50: 8.10
[2]
  pIC50: 7.52

## O=C(c1cc(Cc2n[nH]c(=O)c3ccccc23)ccc1F)N1CCN(C(=O)C2CC2)CC1 [OLAPARIB]
MDA-MB-468 [3]
  Activity: 91.5%
MDA-MB-468 [4]
  pIC50: 4.86
A2780
  pIC50: 6.13
Ramos
  pIC50: 5.40
MDA-MB-231
  pIC50: 4.74
MDA-MB-468 [5]
  inhibition: Active
DU-145
  pIC50: 5.20
CAKI-1
  pIC50: 5.15
SW-620
  pIC50: 4.99
BXPC-3
  pIC50: 4.93
A549
  pIC50: 5.27
HCT-116
  pIC50: 5.52
Jurkat
  pIC50: 5.77
MDA-MB-468 [6]
  inhibition: Active
MDA-MB-468 [7]
  inhibition: Active
MDA-MB-468 [8]
  Activity: Active
HCC1937
  pIC50: 5.34

## Nc1ncc(-c2nc3c(c(N4CCOCC4)n2)CCN(C(=O)c2cc(Cc4n[nH]c(=O)c5ccccc45)ccc2F)C3)cn1
MDA-MB-468 [9]
  Activity: Active
MDA-MB-468 [4]
  pIC50: 5.59
MDA-MB-468 [10]
  inhibition: Active
MDA-MB-468 [11]
  inhibition: Active
[1]
  pIC50: 8.59
MDA-MB-468 [12]
  Activity: Active
MDA-MB-468 [13]
  Activity: Active
MDA-MB-231
  pIC50: 5.45
MDA-MB-468 [14]
  inhibition: Active
MDA-MB-468 [15]
  inhibition: Active
HCT-116
  pIC50: 5.80
MDA-MB-468 [16]
  Activity: 1.15%
MDA-MB-468 [17]
  inhibition in vivo at 50 mg/kg: 52.7%
MDA-MB-468 [18]
  Activity: 14.6%
[2]
  pIC50: 8.32
MDA-MB-468 [19]
  Activity: 19.4%
[20]
  Activity: Non-Toxic
MDA-MB-468 [21]
  viability at 1 µM: 65.9%
MDA-MB-468 [22]
  inhibition: Active
MDA-MB-468 [23]
  inhibition: Active
HCC1937
  pIC50: 5.46

## O=C(c1cc(Cc2n[nH]c(=O)c3ccccc23)ccc1F)N1CCN(c2nc(-c3cccc4[nH]ccc34)nc(N3CCOCC3)n2)CC1
[1]
  pIC50: 9.19
[2]
  pIC50: 6.20

## Nc1ccc(-c2nc(N3CCOCC3)nc(N3CCN(C(=O)c4cc(Cc5n[nH]c(=O)c6ccccc56)ccc4F)CC3)n2)cc1
[1]
  pIC50: 8.93
[2]
  pIC50: 6.48

## O=C(c1cc(Cc2n[nH]c(=O)c3ccccc23)ccc1F)N1CCN(c2nc(-c3cccc4[nH]ncc34)nc(N3CCOCC3)n2)CC1
[1]
  pIC50: 9.36
[2]
  pIC50: 6.46

Source: ChEMBL document CHEMBL4376860, “Discovery of Novel Dual Poly(ADP-ribose)polymerase and Phosphoinositide 3-Kinase Inhibitors as a Promising Strategy for Cancer Therapy” (J Med Chem, 2020)
